Measurements: ChEMBL document CHEMBL2046401, “Detailed structure-activity relationship of indolecarboxamides as H4 receptor ligands” (Eur J Med Chem, 2012)
Converted amounts (≈) assume the structure as drawn.

How the values were obtained:
[1] = molecular target: Histamine H4 receptor (Homo sapiens, UniProt Q9H3N8); assay: Displacement of [3H]histamine from human histamine H4 receptor expressed in HEK cells; type: cell-based, HEK293
[2] = Half life in human liver microsomes; type: ADME, Microsome
[3] = Half life in mouse liver microsomes; type: ADME, Microsome
[4] = Solubility of the compound at pH 6.8; type: physicochemical; conditions: buffer
Outline: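 Solubility determined by the DMSO solution precipitation method.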

Chain of Histamine H4 receptor (Q9H3N8 whole entry): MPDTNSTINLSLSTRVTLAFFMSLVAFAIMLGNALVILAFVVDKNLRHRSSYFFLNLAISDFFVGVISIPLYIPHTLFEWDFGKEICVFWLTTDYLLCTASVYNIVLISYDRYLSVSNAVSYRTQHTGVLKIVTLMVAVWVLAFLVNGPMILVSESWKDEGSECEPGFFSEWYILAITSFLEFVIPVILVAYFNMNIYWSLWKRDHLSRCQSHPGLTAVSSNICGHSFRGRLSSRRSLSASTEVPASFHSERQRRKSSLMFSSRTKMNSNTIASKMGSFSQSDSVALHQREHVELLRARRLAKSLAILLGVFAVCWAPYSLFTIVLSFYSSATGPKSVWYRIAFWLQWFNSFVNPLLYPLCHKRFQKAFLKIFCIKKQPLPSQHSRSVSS

| SMILES | Ki [1] | further results |
| --- | --- | --- |
| CN1CCN(C(=O)c2cc3c(F)c(Cl)ccc3[nH]2)CC1 | 6.31 nM |  |
| Cc1cc(Cl)cc2cc(C(=O)N3CC(N4CCCC4)C3)[nH]c12 | 31.6 nM | half-life [2]: > 90 min; half-life [3]: 11 min; solubility [4]: 10 µg/mL (≈ 31.5 µM) |
| O=C(c1cc2cc(Cl)cc(F)c2[nH]1)N1CC(N2CCCC2)C1 | 15.8 nM |  |
| CNC1CN(C(=O)c2cc3cc(Cl)cc(C)c3[nH]2)C1 | 200 nM | half-life [2]: > 90 min; half-life [3]: 26 min; solubility [4]: 51 µg/mL (≈ 184 µM) |
| Cc1ccc2[nH]c(C(=O)N3CCN(C)CC3)cc2c1 | 50.1 nM |  |
| Cc1cccc2cc(C(=O)N3CCN(C)CC3)[nH]c12 | 12.6 nM |  |
| CN1CCN(C(=O)c2cc3ccc(N)cc3[nH]2)CC1 | 79.4 nM |  |
| CN1CCN(C(=O)c2cc3ccc(O)cc3[nH]2)CC1 | 25.1 nM |  |
| CN1CCCN(C(=O)c2cc3ccccc3[nH]2)CC1 | 398 nM |  |
| CN1CCN(C(=O)c2cc3c(F)cccc3[nH]2)CC1 | 31.6 nM |  |
| CC(=O)c1ccc2[nH]c(C(=O)N3CCN(C)CC3)cc2c1 | 12600 nM |  |
| O=C(c1cc2cc(Cl)ccc2[nH]1)N1CCCNCC1 | 63.1 nM |  |
| CN[C@@H]1CCN(C(=O)c2cc3cc(Cl)cc(F)c3[nH]2)C1 | 251 nM |  |
| CN[C@@H]1CCN(C(=O)c2cc3cc(Cl)cc(C)c3[nH]2)C1 | 251 nM | half-life [2]: > 90 min; half-life [3]: 27 min; solubility [4]: 59 µg/mL (≈ 202 µM) |
| Cc1cc(Cl)cc2cc(C(=O)N3CCNCC3)[nH]c12 | 12.6 nM | half-life [2]: > 90 min; half-life [3]: 16 min; solubility [4]: 65 µg/mL (≈ 234 µM) |
| Cc1cccc2cc(C(=O)N3CCCN(C)CC3)[nH]c12 | 1580 nM |  |
| CN1CCN(C(=O)c2cc3c(O)cccc3[nH]2)CC1 | 158 nM |  |
| COc1ccc2[nH]c(C(=O)N3CCN(C)CC3)cc2c1 | 1000 nM |  |
| CN1CCN(C(=O)c2cc3c(N)cccc3[nH]2)CC1 | 316 nM |  |
| CN1CCN(C(=O)c2cc3cc(Cl)ccc3o2)CC1 | 251 nM |  |
| CN1CCN(C(=O)c2cc3cccc(Cl)c3[nH]2)CC1 | 20 nM |  |
| CN1CCCN(C(=O)c2cc3cc(Cl)cc(F)c3[nH]2)CC1 | 63.1 nM |  |
| CN1CCN(C(=O)c2cc3ccc([N+](=O)[O-])cc3[nH]2)CC1 | 2000 nM |  |

| SMILES | Ki [1] | further results |
| --- | --- | --- |
| COc1cccc2cc(C(=O)N3CCN(C)CC3)[nH]c12 | 2510 nM |  |
| CN1CCCN(C(=O)c2cc3c(F)cccc3[nH]2)CC1 | 251 nM |  |
| CNC1CN(C(=O)c2cc3cc(Cl)cc(F)c3[nH]2)C1 | 100 nM |  |
| O=C(c1cc2cc(Cl)ccc2[nH]1)N1CCNCC1 | 12.6 nM |  |
| CN1CCN(C(=O)c2cc3cc(F)ccc3[nH]2)CC1 | 15.8 nM |  |
| COc1cccc2[nH]c(C(=O)N3CCN(C)CC3)cc12 | 1000 nM |  |
| CN1CCN(C(=O)c2cc3c(Cl)cccc3[nH]2)CC1 | 31.6 nM |  |
| CN1CCN(C(=O)c2cc3ccncc3[nH]2)CC1 | 2000 nM |  |
| O=C(c1cc2cccc(F)c2[nH]1)N1CCNCC1 | 100 nM |  |
| COc1ccc2cc(C(=O)N3CCN(C)CC3)[nH]c2c1 | 15800 nM |  |
| CN1CCN(C(=O)c2cc3cccc(C(F)(F)F)c3[nH]2)CC1 | 1000 nM |  |
| CN1CCN(C(=O)c2cc3cc([N+](=O)[O-])ccc3[nH]2)CC1 | 79.4 nM |  |
| CN1CCN(C(=O)c2cc3c(F)ccc(F)c3[nH]2)CC1 | 79.4 nM |  |
| Cc1ccc(F)c2cc(C(=O)N3CCN(C)CC3)[nH]c12 | 39.8 nM |  |
| CN1CCN(C(=O)c2cc3cc(Cl)cc(N)c3[nH]2)CC1 | 5.01 nM | half-life [2]: 66 min; half-life [3]: 14 min; solubility [4]: 67 µg/mL (≈ 229 µM) |
| CN1CCN(C(=O)c2cc3cccnc3[nH]2)CC1 | 2000 nM |  |
| CNC1CN(C(=O)c2cc3cccc(C)c3[nH]2)C1 | 398 nM |  |
| CN[C@@H]1CCN(C(=O)c2cc3cccc(F)c3[nH]2)C1 | 501 nM |  |
| CN1CCN(C(=O)c2cc3cnccc3[nH]2)CC1 | 6310 nM |  |
| CN1CCN(C(=O)c2cc3ccc(Cl)cc3[nH]2)CC1 | 158 nM |  |
| CN1CCCN(C(=O)c2cc3cccc(C(F)(F)F)c3[nH]2)CC1 | 5010 nM |  |
| CN1CCCN(C(=O)c2cc3cccc(F)c3[nH]2)CC1 | 398 nM |  |
| CN1CCCN(C(=O)c2cc3cc(Cl)ccc3[nH]2)CC1 | 39.8 nM |  |

| SMILES | Ki [1] | further results |
| --- | --- | --- |
| CN1CCN(C(=O)c2cc3cc(Cl)cc(F)c3[nH]2)CC1 | 6.31 nM |  |
| O=C(c1cc2cc(Cl)cc(F)c2[nH]1)N1CCNCC1 | 20 nM |  |
| CC(=O)c1cccc2[nH]c(C(=O)N3CCN(C)CC3)cc12 | 5010 nM |  |
| CN1CCN(C(=O)c2cc3ccccc3s2)CC1 | 2510 nM |  |
| COc1cccc2cc(C(=O)N3CCCN(C)CC3)[nH]c12 | 15800 nM |  |
| Cc1cccc2cc(C(=O)N3CCNCC3)[nH]c12 | 39.8 nM |  |
| CN1CCN(C(=O)c2cc3cc(O)ccc3[nH]2)CC1 | 25.1 nM |  |
| CN1CCN(C(=O)c2cc3c(Cl)c(Cl)ccc3[nH]2)CC1 | 6.31 nM |  |
| Cc1cc(Cl)cc2cc(C(=O)N3CCN(C)CC3)[nH]c12 | 6.31 nM | half-life [2]: > 45 min; half-life [3]: 2 min; solubility [4]: 57 µg/mL (≈ 195 µM) |
| CN1CCN(C(=O)c2cc3cccc([N+](=O)[O-])c3[nH]2)CC1 | 794 nM |  |
| O=C(c1cc2cc(Cl)ccc2[nH]1)N1CC(N2CCCC2)C1 | 10 nM |  |
| CN1CCN(C(=O)c2cc3ncccc3[nH]2)CC1 | 3980 nM |  |
| CN[C@@H]1CCN(C(=O)c2cc3cccc(C)c3[nH]2)C1 | 631 nM |  |
| CN1CCN(C(=O)c2cc3cccc(F)c3[nH]2)CC1 | 20 nM |  |
| CNC1CN(C(=O)c2cc3cccc(F)c3[nH]2)C1 | 398 nM |  |
| CN1CCN(C(=O)c2cc3c([N+](=O)[O-])cccc3[nH]2)CC1 | 794 nM |  |
| Cc1cccc2cc(C(=O)N3CC(N4CCCC4)C3)[nH]c12 | 79.4 nM |  |
| CN1CCN(C(=O)c2cc3cccc(N)c3[nH]2)CC1 | 15.8 nM |  |
| CN1CCCN(C(=O)c2cc3c(F)c(Cl)ccc3[nH]2)CC1 | 31.6 nM |  |
| O=C(c1cc2cccc(F)c2[nH]1)N1CC(N2CCCC2)C1 | 39.8 nM |  |
| CN1CCN(C(=O)c2cc3cc(Cl)cc([N+](=O)[O-])c3[nH]2)CC1 | 398 nM |  |
